In the library only some 3.6% were active in any assay of this set; here they are far more common.
HCV NS3 hel inh = inhibitors of HCV NS3 helicase, primary screen, biochemical, Cy5 molecular beacon fluorescence; Hepatitis C virus NS3 helicase; NS3 helicase DNA unwinding; inhibition, % at 10.9 µM; 290,000 compounds, 0.56% hits;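 active = inhibition above the mean of all tested compounds plus 3 SD, set per campaign, cut at about 35% in these data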
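System: NS3 helicase fragment of HCV / Schedule: 1 h at 25 °C / Control set: DMSO alone as 0% and 110 µM thioflavine S as 100% / Reagent: Cy5/quencher beacon DNA duplex and ATP to start / Technique: Cy5 fluorescence / Replication: singlicate / Evaluation: % inhibition of end-to-start signal ratio versus controls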
EBNA-1 inh = EBNA-1 DNA-binding inhibitors, primary screen, biochemical, fluorescence polarization | inhibition, % at 14.8 µM | 300,000 compounds, 0.34% hits; in the data active = inhibition above about 28%
NR3A LBD binder = binders of NR3A ligand-binding domain, primary screen, biophysical, differential scanning fluorimetry, uHTS; 340,000 compounds, 2.5% hits; AID 1259313, 2017; Tm shift relative to glycine control, % at 25 µM; NR3A LBD differential scanning fluorimetry, Tm shift; 0% = protein alone, 100% = glycine-bound protein;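 active = melting temperature shift of at least 10% of the positive control shift, at one fixed dose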
FGF22 binding = binders of human FGF22 protein, primary screen, FGF22 synaptogenesis inhibitor project, biophysical, thermal shift, single point; Fibroblast growth factor 22 (Homo sapiens), Q9HCT0; recombinant FGF22 thermal shift, SYPRO orange fluorescence; percent of sucrose octasulfate shift, DMSO zero; activity (Tm shift, normalised), % at 9.99 µM; 340,000 compounds, 1.5% hits;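 active = mean Tm shift, scaled 0 neutral to 100 positive control, at about 1.3% or above, every replicate too, limit read from the data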
Target sequence (Q9HCT0 whole entry, looked up): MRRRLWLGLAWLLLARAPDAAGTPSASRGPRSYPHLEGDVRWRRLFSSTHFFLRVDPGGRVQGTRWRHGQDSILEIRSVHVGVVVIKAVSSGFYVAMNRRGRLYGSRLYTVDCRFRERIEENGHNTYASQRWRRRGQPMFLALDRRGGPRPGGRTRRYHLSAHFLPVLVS
ZTA DNA inh = ZTA (EBV) inhibition in EBNA-1 counter-screen | P03206 | ZTA-DNA binding, fluorescence polarization | inhibition, % at 11 µM | 320,000 compounds, 0.15% hits | AID 2234; in the data active = inhibition above about 33%
Target sequence (P03206 whole entry, looked up): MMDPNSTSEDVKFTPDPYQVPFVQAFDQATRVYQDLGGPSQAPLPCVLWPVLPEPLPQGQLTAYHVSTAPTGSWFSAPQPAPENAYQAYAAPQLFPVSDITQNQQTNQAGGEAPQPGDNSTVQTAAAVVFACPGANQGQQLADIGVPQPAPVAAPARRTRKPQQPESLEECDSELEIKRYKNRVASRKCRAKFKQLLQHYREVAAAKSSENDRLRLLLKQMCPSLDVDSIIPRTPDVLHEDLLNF
FID counter = compounds displacing fluorescent DNA intercalator, primary screen, artefact control for HCV NS3 helicase inhibitor project, biochemical, FID fluorescence. inhibition, % at 7.9 µM. DNA fluorescent intercalator displacement. AID 1845, 2009. 290,000 compounds, 0.17% hits; in the data active = inhibition above about 37%;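 also: higher means more ethidium bromide displaced from hairpin DNA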
Numbers stand for hits; i = inactive; nt = no result given.

SMILES | HCV NS3 hel inh | EBNA-1 inh | NR3A LBD binder | FGF22 binding | ZTA DNA inh | FID counter
N#Cc1c(NC(=S)NC(=O)Cc2cccs2)sc2c1CCCCC2 | i | i | 20 | nt | i | i
O=C(COC(=O)CNC(=O)c1ccccc1)Nc1ccc(F)c([N+](=O)[O-])c1 | i | i | 13 | i | i | i
O=C(Nc1ccccc1)[C@@H]1[C@@H](CO)[C@@H]2Cn3c(cccc3=O)[C@@H]2N1C(=O)C1CCC1 | nt | nt | nt | i | nt | nt
C/C(=N/NC(=O)c1cc2ccccc2cc1O)c1ccco1 | i | i | i | i | i | i
CCC(=O)c1ccc(N2CCN(C(=O)COc3ccccc3F)CC2)c(F)c1 | i | i | i | i | i | i
O=C(NNC(=O)c1cccs1)c1ccc([N+](=O)[O-])cc1 | i | i | i | 43.5 | i | i
CCN1CCN(CCC(=O)Nc2ccc(Br)cc2)CC1 | i | i | 10 | i | i | i
Cc1ccc(S(=O)(=O)NC2=NCCCCC2)cc1 | i | i | i | 43 | i | i
Cc1cc(C)n2nc(C(=O)N/N=C/c3cccc(Cl)c3)nc2n1 | i | i | 12 | i | i | i
C[C@H](CO)N1C[C@H](C)[C@@H](CN(C)C(=O)C2CCOCC2)Oc2ncc(C3=CCCCC3)cc2C1=O | nt | nt | nt | i | nt | nt
Nc1ccc2c3c(cccc13)C(=O)N(c1ccccc1)C2=O | i | nt | i | i | nt | i
COc1ccc2[nH]c3c(=O)n(CCCC(=O)NC4CCC(C)CC4)c(=S)[nH]c3c2c1 (stereo not given) | i | i | i | i | i | i
COc1ccc(CCNC(=O)c2cc(-c3cc(Cl)ccc3O)n[nH]2)cc1OC | i | i | 10 | i | i | i
COc1ccc(/C=N/Nc2nc3ccccc3s2)cc1O | i | nt | 13 | i | nt | i
O=[N+]([O-])c1ccc(NN=Cc2cccc(O)c2)nc1 | nt | nt | 12 | i | nt | nt
O=C(N[C@H]1CC[C@@H](CCNS(=O)(=O)Cc2ccccc2)O[C@@H]1CO)c1ccc2c(c1)OCO2 | nt | nt | nt | i | nt | nt
Cc1ccc(N2CC(C(=O)Nc3nnc(SCC(=O)Nc4nc(C)cs4)s3)CC2=O)cc1 (stereo not given) | i | 31 | i | i | i | i
Nc1nc(-c2ccccc2)cn1N | i | i | 11.0 | nt | i | i
COc1cccc(S(=O)(=O)N[C@@H]2CC[C@H](CC(=O)NC3Cc4ccccc4C3)O[C@H]2CO)c1 | nt | nt | nt | i | nt | nt
Cc1cc(C(N)=O)c2cc(Br)ccc2n1 | i | i | 13 | nt | i | i
C#CCOCCOCCOCCNc1nc(N2CCN(C(=O)CCCCCCCCCCNC(=O)[C@H](CO)n3cc(CCCCCN)nn3)CC2)nc(N2CCN(C(=O)CCCCCCCCCCNC(=O)[C@H](CCCN=C(N)N)n3cc(C[C@@H](C)CC)nn3)CC2)n1 | nt | i | nt | nt | 105.3 | nt
Cc1cccc(OCc2nnc(SC(C)C(=O)O)n2Cc2ccccc2)c1 (stereo not given) | i | i | i | 43 | i | i
C[C@@H]1CN([C@@H](C)CO)S(=O)(=O)c2ccc(-c3cccc(C(=O)N(C)C)c3)cc2O[C@H]1CN(C)C | nt | nt | nt | i | nt | nt
O=C(O)CCCC(=O)Nc1cccc([N+](=O)[O-])c1 | i | i | i | 43 | i | i
COc1ccc(S(=O)(=O)Oc2cccc(/C=N/N=C3/NC(=O)C(CC(=O)O)S3)c2)cc1 (stereo not given) | i | i | i | 2.6 | i | i
SMILES | HCV NS3 hel inh | EBNA-1 inh | NR3A LBD binder | FGF22 binding | ZTA DNA inh | FID counter
O=[N+]([O-])/C=C/c1cc2ccccc2[nH]1 | i | i | 18 | i | i | i
CC(C)n1c(O)c(/C=C2\C=Nc3ccccc32)sc1=Nc1ccccc1 | i | i | 25 | nt | i | i
Cc1cc(C)c(S(=O)(=O)N2CCN(C(=O)c3cccs3)CC2)c(C)c1 | i | i | i | 43.2 | i | i
O=C(C[C@@H]1C=C[C@@H](NC(=O)NC2CCCCC2)[C@H](CO)O1)NCc1ccccc1 | nt | nt | nt | i | nt | nt
O=C(Nc1ccc(N2CCOCC2)c(Cl)c1)c1cccc(F)c1 | i | i | 12 | nt | i | i
O=[N+]([O-])c1ccc(NN=Cc2cc(Br)ccc2O)nc1 | nt | nt | 31 | i | nt | nt
CN1c2ccc(Br)cc2[C@H]2[C@H](CCN2C(=O)CN2CCOCC2)[C@@H]1CO | nt | nt | nt | i | nt | nt
CCNS(=O)(=O)c1ccc(NC(=O)Nc2cc(C)ccc2OC)cc1 | i | i | 20 | i | i | i
O=C(Nc1ccc(Oc2cccnc2)cc1)C1CCN(Cc2cc(Cl)ccc2O)CC1 | i | i | 88 | i | i | i
CCOC(=O)C1CCN(C(=O)COC(=O)CN(C)S(=O)(=O)c2ccc(NC(C)=O)cc2)CC1 | i | i | 10 | i | i | i
CC(/C=C1\SC(=O)N(CC(=O)Nc2cccc(O)c2)C1=O)=C\c1ccccc1 | i | i | 19 | nt | i | i
CCOc1ccc(CCN2C(=S)N([C@@H](CC(C)C)CN3CCCC3CN3C(=S)NC[C@@H]3Cc3ccc(O)cc3)C[C@@H]2Cc2ccc(O)cc2)cc1 (stereo not given in full) | nt | nt | 34 | i | nt | nt
Cc1cc(C(=O)COc2ccc(C#N)cc2)c(C)n1CC1CCCO1 (stereo not given) | nt | nt | i | 43 | nt | nt
Cc1nn(C)c(Cl)c1CN1CCC(CO)(CCOc2ccccc2)CC1 | i | i | i | 44 | i | i
COCC(=O)Nc1ccc2c(c1)C(=O)N(C)C[C@H](OC)[C@H](C)CN(CC1CCCCC1)[C@@H](C)CO2 | nt | nt | nt | i | nt | nt
CCN1CCc2c(sc(NC(=S)NC(=O)c3ccccc3)c2C#N)C1 | i | i | i | nt | i | i
COc1ccccc1/C=C/C=C1N=C(/C=C/c2ccc(Cl)cc2)OC/1=O | i | i | i | nt | i | i
O=C(/C=C/c1ccccc1)Nc1cccc(C(=O)NCCCCc2ccccc2)c1 | nt | nt | 26.9 | i | nt | nt
Oc1ccc(N=Nc2n[nH]c(-c3ccccc3)n2)cc1 | i | i | 10 | nt | i | i
COCC(=O)Nc1ccc2c(c1)[C@H]1C[C@H](CC(=O)NCc3cc(F)ccc3F)O[C@@H](CO)[C@H]1O2 | nt | nt | nt | i | nt | nt
O=C(Nc1ccc(N2CCOCC2)c(Cl)c1)c1c(F)c(F)c(F)c(F)c1F | i | i | i | nt | i | i
COc1ccc(CN(C)C[C@@H]2Oc3ccc(NC(=O)C4CC4)cc3CC(=O)N([C@@H](C)CO)C[C@H]2C)cc1 | nt | nt | nt | i | nt | nt
O=C1Nc2ccccc2Oc2cc([N+](=O)[O-])ccc21 | i | i | i | 43 | i | i
O=C(COC(=O)c1ccccc1O)Nc1ccc2ccccc2c1 | nt | nt | 15.5 | i | nt | nt
Cn1c(Cl)c(/C=N/OC(=O)C(C)(C)C)c2ccccc21 | i | i | i | i | i | i
CC(C)CNC(C)C(=O)Nc1ccc(S(N)(=O)=O)cc1 (stereo not given) | i | i | i | 43.2 | i | i

Screening results as filed in PubChem.
